The values that follow come from PMC9049778 (RSC Advances, 2020).

In assay [1] the test system is lung adenocarcinoma H1650. Put plainly: MTT assay, H1650. In kind it is cell-based. Conditions: Homo sapiens, NCI-H1650, 24 h, read-out: IC50 ± S.D. H1650. A digest of the protocol:
(§1)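 Cell lines from ATCC were seeded at 10^4 cells per well in 100 μL medium. They were exposed to the test compound for 24 h at 37 °C under 5% CO2. Then 10 μL MTT (5.0 mg mL−1) was added for 4 h at 37 °C. Cells were lysed in isopropanol/conc. HCl/Triton X100 for 10 min at room temperature with shaking. Formazan was read at 570 nm, in triplicate.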

Assay [2] deals with human colon adenocarcinoma HT-29. Put plainly: MTT assay, HT-29. Format: cell-based. The settings on record: read-out: IC50 ± S.D. HT-29, 24 h, mean of 3 independent experiments. The method in brief:
as §1
Background: Formazan colour is commonly taken as a measure of viable cells.

The subject of assay [3] is human promyelocytic leukemia HL-60. Put plainly: MTT assay, HL-60. Format: cell-based. Conditions: read-out: IC50 ± S.D. HL-60, 24 h, mean of 3 independent experiments. The method in brief:
as §1

For a further assay, the target named is PIM-1 kinase. Conditions: read-out: IC50 against PIM-1 kinase enzyme; cited from earlier work.
The next assay has as its target PIM-3 (Homo sapiens, UniProt Q86V86). Put plainly: PIM-3 kinase assay. Format: biochemical. A digest of the protocol: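 Radiometric filter assay. Active PIM-3 was mixed with substrate (1 mg mL−1 stock) and started with [33P]-ATP cocktail (250 μM ATP stock), then held 15 min at 30 °C. Aliquots were spotted onto P81 phosphocellulose, washed three times for about 10 min each in 1% phosphoric acid, and scintillation-counted. A no-substrate blank was subtracted. Kinase specific activity came from corrected cpm, ATP specific activity, time and enzyme amount.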

The target of another assay is PIM-2 (Homo sapiens, UniProt Q9P1W9). Put plainly: PIM-2 kinase assay. Format: biochemical. The method in brief: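 Luminescent ADP-Glo readout of ADP formed. Enzyme, substrate, ATP and inhibitor were diluted in kinase buffer, with 5% DMSO as vehicle. The kinase reaction ran 60 min at room temperature. ADP-Glo Reagent was then added for 40 min, followed by Kinase Detection Reagent for 30 min, both at room temperature, before luminescence was recorded.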

The target of another assay is PIM-1 (Homo sapiens, UniProt P11309). Put plainly: PIM-1 kinase assay. In kind it is biochemical.

A value given as a limit tells only on which side of the number the result lay.

PIM-2, sequence (Q9P1W9 whole entry): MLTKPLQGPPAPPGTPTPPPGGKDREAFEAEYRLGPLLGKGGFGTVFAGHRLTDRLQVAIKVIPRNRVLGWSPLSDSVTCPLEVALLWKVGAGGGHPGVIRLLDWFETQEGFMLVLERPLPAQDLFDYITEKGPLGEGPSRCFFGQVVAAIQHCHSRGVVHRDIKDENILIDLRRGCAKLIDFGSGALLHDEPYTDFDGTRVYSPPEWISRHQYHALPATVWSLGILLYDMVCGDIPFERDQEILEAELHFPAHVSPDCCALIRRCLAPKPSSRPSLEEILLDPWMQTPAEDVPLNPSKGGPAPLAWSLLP
PIM-1, sequence (P11309 whole entry): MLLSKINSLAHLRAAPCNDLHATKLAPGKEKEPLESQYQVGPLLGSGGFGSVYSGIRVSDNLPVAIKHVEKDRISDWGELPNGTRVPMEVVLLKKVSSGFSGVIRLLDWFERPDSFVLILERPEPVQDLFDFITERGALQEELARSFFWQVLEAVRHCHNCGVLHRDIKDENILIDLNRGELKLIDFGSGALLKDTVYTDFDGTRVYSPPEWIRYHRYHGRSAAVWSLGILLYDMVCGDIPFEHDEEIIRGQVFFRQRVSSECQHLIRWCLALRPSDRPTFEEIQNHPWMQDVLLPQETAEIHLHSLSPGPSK

As a reminder, the IC50 is the midpoint of a concentration-inhibition curve. Regarding `COc1ccc(/C=C/C(=O)CC2(O)C(=O)Nc3cc(Br)ccc32)cc1` (centres unmarked) [Compound 4, (E)-6-bromo-3-hydroxy-3-(4-(4-methoxyphenyl)-2-oxobut-3-enyl) indolin-2-one], the IC50 in assay [1] was over 100000 nM.
As to `COc1ccc(/C=C/C(=O)/C=C2/C(=O)Nc3cc(Br)ccc32)cc1` [Compound 5, (E)-6-bromo-3-((E)-4-(4-methoxyphenyl)-2-oxobut-3-enylidene)indolin-2 one], the IC50 in assay [2] is 1700 nM; in assay [1] it was over 100000 nM; in assay [3], 1400 nM.
On to `Nc1nccc(-c2c[nH]c3ccc(Br)cc23)n1` [Meridianin C, 4-(5-bromo-1H-indol-3-yl)pyrimidin-2-amine], for which, on PIM-1 kinase, the IC50 is 1440 nM.
As for `O=c1c(O)c(-c2ccc(O)c(O)c2)oc2cc(O)cc(O)c12` [Querecitin, quercetin, reference compound], the figures for the IC50 at PIM-3 and against PIM-2 were 830 ± 13 nM and 640 ± 10 nM, respectively.
Regarding `COc1ccc(/C=C/C(/C=C2/C(=O)Nc3cc(Br)ccc32)=N\O)cc1` [Compound 6, (E)-6-bromo-3-((2E,3E)-2-(hydroxyimino)-4-(4-methoxyphenyl)but-3-enylidene)indolin-2-one], the IC50 is 360 ± 12 nM on PIM-3, over 100000 nM in assay [1], 220 ± 10 nM against PIM-2 and 470 ± 13 nM at PIM-1.
